This is a sample that favours compounds with a hit; in the whole collection about 3% have one here.
MITF TRPM1 HTS: activators of MITF-driven TRPM1 promoter activity in SK-MEL-5 cells. SK-MEL-5 TRPM1-promoter luciferase, 24 h; % of positive control, neutral wells = 0. AID 588334. hit rate 0.75% among 300,000. activation, % at 12.5 µM;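 active means mean activation of at least 80% with every replicate also reaching 80%; inconclusive means mean reaches 80% but some replicate falls short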
NSD2 inh: blocks human histone methyltransferase NSD2; hit rate 0.54% among 310,000; O96028; AID 743445; NSD2 peptide methylation, AlphaScreen, 120 min; inhibition, % at 12.5 µM; in the data active means inhibition above about 50%
esBAF inh: inhibitors of esBAF chromatin remodeling in mouse ES cells; reporter increase, % at 12.5 µM; AID 602393; Bmi1-luciferase knock-in reporter, 24 h; 100% = twice the neutral-well signal; hit rate 2% among 350,000; in the data active means activation above about 40%; inconclusive means no clear call, values can overlap the other calls;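 further: a rise in the Bmi1 reporter signal indicates esBAF inhibition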
Wnt bcat act: activates Wnt/beta-catenin signaling in a reporter cell assay; activator, plate reader; activation, % at 9.35 µM; hit rate 1.2% among 300,000; AID 743398; in the data active means activation above about 30%, passing the limit was not always enough; inconclusive means no clear call, values can overlap the other calls
XiGFP reactiv: reactivates the inactive X chromosome in mouse fibroblasts; XiGFP mouse fibroblasts, % GFP-positive cells imaging, 3 d; cells co-treated with 5-aza-dC sensitizer; scaled so ellipticine positive control = 100%; activation, % at 7.58 µM; hit rate 0.055% among 360,000;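 active means mean normalized replicate activation at least 10% and every replicate at or above 10%; inconclusive means only one of the two criteria met; inactive means mean below 10% and not all replicates reach 10%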
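material = 68-5-11 XiGFP fibroblast line | medium = DMEM plus 5-aza-dC sensitizer | schedule = 3 days compound exposure | benchmarks = positive control ellipticine, 6 µM final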
Casp6 inh: inhibitors of human caspase-6 | purified caspase-6, Z-VEID-R110 cleavage fluorescence | inhibition, % at 12.5 µM | hit rate 0.53% among 350,000;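 active means mean inhibition across replicates at least about 35%, with every replicate also reaching that limit, limit read from the data; inconclusive means only one of the two criteria met; inactive means neither criterion met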
Target sequence (P55212 24-179 limits assumed): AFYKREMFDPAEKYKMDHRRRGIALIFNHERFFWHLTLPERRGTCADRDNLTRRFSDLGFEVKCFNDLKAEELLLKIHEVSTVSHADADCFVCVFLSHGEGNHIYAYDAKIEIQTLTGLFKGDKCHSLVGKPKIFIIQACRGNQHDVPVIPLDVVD
Target sequence (P55212 194-293 limits assumed): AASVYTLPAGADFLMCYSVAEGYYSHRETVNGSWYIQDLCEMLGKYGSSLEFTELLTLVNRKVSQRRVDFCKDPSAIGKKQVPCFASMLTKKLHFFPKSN
Hits are given with their value; 0 = inactive; ? = inconclusive; - = no result shown.

SMILES	MITF TRPM1 HTS	NSD2 inh	esBAF inh	Wnt bcat act	XiGFP reactiv	Casp6 inh
CCCS(=O)(=O)N1CCCC(c2nc(-c3ccc(OC)cc3)no2)C1 (configuration not stated)	0	0	0	0	-	0
O=[N+]([O-])c1ccc(NN=Cc2cc(Br)ccc2O)nc1	0	0	0	0	0	0
Cc1cccc(-c2cnn(-c3ccccc3)c2N)c1	?	0	56	0	0	0
O=c1c2ccccc2oc2ccc(NCCCn3ccnc3)cc12	0	-	0	34.5	0	0
Cc1ccc(OC(=O)Nc2ccccc2)cc1	?	0	50	0	0	0
N#C/C(=C(/O)c1cccc(F)c1)c1nc2ccccc2s1	0	0	-	34.4	0	0
C[C@H](CO)N1C[C@H](C)[C@@H](CN(C)Cc2cccnc2)Oc2cc(Br)ccc2S1(=O)=O	-	-	0	-	0	0
NC(=O)c1oc2ccccc2c1NC(=O)c1ccc(F)cc1	-	-	0	0	0	0
COCCNS(=O)(=O)c1cc(-c2nn(C)c(=O)c3ccccc23)ccc1C	0	0	0	0	-	-
COc1cc(/C=C/c2ccc3cccc(O)c3n2)cc(Br)c1OC	0	0	65.7	?	0	0
C[C@@H]1CCCCO[C@@H](CN(C)CC2CCCCC2)[C@H](C)CN([C@H](C)CO)C(=O)c2cc(NS(=O)(=O)c3ccc(F)cc3)ccc2O1	-	-	0	-	0	0
C[C@@H]1CN([C@H](C)CO)C(=O)c2cc(NS(=O)(=O)c3cccs3)ccc2O[C@@H](C)CCCCO[C@@H]1CN(C)C(=O)CCCN(C)C	-	-	-	-	0	0
CN(C)c1ccc(NC(=O)C(=O)C2C(=O)Nc3ccccc32)cc1 (configuration not stated)	0	0	0	44.2	0	0
CCOC(=O)C(C)N1C(=O)S/C(=C/c2cc(C)n(-c3ccccn3)c2C)C1=O (configuration not stated)	0	0	0	47	-	-
C=CCSc1nc2c(cnn2-c2ccccc2)c(=O)n1N	-	0	-	56.1	0	0
CN(C)c1nc(-c2ccc([N+](=O)[O-])cc2)cs1	?	0	66.9	-	-	-
O=C(Nc1ccc(NC(=O)C2CC2)cn1)c1ccccc1	0	0	0	0	0	0
O=C(C[C@@H]1CC[C@H](NC(=O)c2ccncc2)[C@H](CO)O1)Nc1ccc(-c2ccccc2)cc1	-	-	-	-	0	-
O=C(Nc1cc(Cl)cc(Cl)c1)N[C@@H]1CC[C@@H](CCNS(=O)(=O)c2cccc(F)c2)O[C@H]1CO	-	-	0	-	0	0
O=C(C[C@@H]1CC[C@H](NC(=O)CC2CC2)[C@H](CO)O1)NCc1ccc(Cl)cc1	-	-	0	-	0	0
CCCCCC(=O)N/N=C/c1ccc(N(C)C)cc1	0	0	51.5	0	0	-
CCOC(=O)C(=Cc1ccc(-n2ccnc2)cc1)C(=O)OCC	0	0	0	55.6	0	0
Cc1cccc(NC(=O)CCc2nc3sc4c(c3c(=O)[nH]2)CCCC4)n1	0	0	0	0	0	0
COC(=O)[C@@H]1[C@@H](CO)[C@@H]2Cn3c(ccc(C4=CCCC4)c3=O)[C@@H]2N1C(=O)C1CCC1	-	-	0	-	0	-
Cc1ccc(CC(=O)c2ccc(Cl)cc2)cc1	92	0	?	0	0	0
SMILES	MITF TRPM1 HTS	NSD2 inh	esBAF inh	Wnt bcat act	XiGFP reactiv	Casp6 inh
O=C(CCN1C(=O)/C(=C/c2ccccc2)SC1=S)NC1CCS(=O)(=O)C1 (configuration not stated)	0	0	0	0	0	0
O=C(C[C@H]1C=C[C@@H](NC(=O)C2CCC2)[C@@H](CO)O1)NCCCN1CCOCC1	-	-	0	-	0	0
CCCNC(=O)c1noc2c1CCc1cc(OC)ccc1-2	0	0	0	0	0	0
Fc1ccc(Oc2ccnc(Cl)n2)c(Cl)c1	-	0	-	44.4	0	0
Cc1ccc(S(=O)(=O)N2CCN(C(=O)COC(=O)c3ccccc3OC(F)F)CC2)c(C)c1	0	0	0	0	127.1	0
CCOc1ccc(N/C=C/C(=O)c2ccc(OC)cc2)c([N+](=O)[O-])c1	98.2	0	72.6	0	-	-
CNC[C@@H]1Oc2ncc(Br)cc2C(=O)N([C@@H](C)CO)C[C@@H]1C	-	-	0	-	0	0
O=C(NCCc1cccs1)C1CC(c2ccccc2[N+](=O)[O-])=NO1 (configuration not stated)	0	-	65.7	?	0	0
O=C(Nc1ccc2ccccc2c1)c1ccc(Cl)cc1Cl	0	0	0	39	0	0
Cc1ccc(S(=O)(=O)Nc2cccc3c2O[C@H](CN(C)Cc2ccc(Oc4ccccc4)cc2)[C@H](C)CN([C@H](C)CO)C3=O)cc1	-	-	0	-	0	-
CCN(CC)S(=O)(=O)c1cccc(C(=O)Nc2ccc3c(c2)OCO3)c1	?	0	-	0	0	0
COc1ccc(-c2cc3ccc(OCC(C)=O)cc3oc2=O)cc1	0	0	0	33.8	0	0
CS(=O)(=O)N1C[C@H](O)COC[C@@H]2O[C@@H](CC(=O)NCc3ccc(-c4ccccc4)cc3)CC[C@H]21	-	-	0	-	0	0
CCC(CC)C(=O)Nc1cccc(C(=O)Nc2ccc3c(c2)OCO3)c1	0	0	46.9	0	-	0
